Laboratory results from ChEMBL document CHEMBL1649418, “Pyrimidine derivatives as potent and selective A3 adenosine receptor antagonists” (J Med Chem, 2011).

Key:
Assay type in all cases: cell-based
[1] = biological target: T1, Adenosine receptor A1 (Homo sapiens) (UniProt P30542); test: Displacement of [3H]DPCPX from human adenosine A1 receptor expressed in CHO cells at 0.1 uM by liquid scintillation counting
T1 sequence (whole entry): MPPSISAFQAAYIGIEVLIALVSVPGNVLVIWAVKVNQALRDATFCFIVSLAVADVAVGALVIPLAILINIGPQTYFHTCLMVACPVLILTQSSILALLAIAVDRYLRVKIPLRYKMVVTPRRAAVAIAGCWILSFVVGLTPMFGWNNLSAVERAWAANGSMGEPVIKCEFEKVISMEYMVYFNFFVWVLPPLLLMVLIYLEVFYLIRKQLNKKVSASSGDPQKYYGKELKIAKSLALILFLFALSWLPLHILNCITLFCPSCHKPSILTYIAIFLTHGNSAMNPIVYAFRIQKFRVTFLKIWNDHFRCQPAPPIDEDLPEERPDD
Outline: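 Transfected CHO cell membranes (15 μg) were incubated with [3H]DPCPX at 25 °C for 60 min, with six test concentrations from 0.1 nM to 1 μM. Nonspecific binding was defined with 10 μM R-PIA. Filters were washed four times with ice-cold buffer before scintillation counting. Ki (Cheng–Prusoff) is mean ± SEM, n=3; % displacement at 0.1 μM is n=2.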

Adenosine receptor A2a = Adenosine receptor A2a (Homo sapiens, UniProt P29274); test: Displacement of [3H][…] from human adenosine A2A receptor expressed in human HeLa cells at 0.1 uM by liquid scintillation counting
Outline: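 Nonspecific binding was defined with 50 μM NECA. Filters were washed four times with ice-cold buffer, then counted by scintillation. Ki (Cheng–Prusoff) is mean ± SEM, n=3; % displacement at 0.1 μM is n=2.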

[2] = biological target: T2, Adenosine receptor A2b (Homo sapiens) (UniProt P29275); test: Displacement of [3H]DPCPX from human adenosine A2B receptor expressed in HEK293 cells at 0.1 uM by liquid scintillation counting
T2 sequence (whole entry): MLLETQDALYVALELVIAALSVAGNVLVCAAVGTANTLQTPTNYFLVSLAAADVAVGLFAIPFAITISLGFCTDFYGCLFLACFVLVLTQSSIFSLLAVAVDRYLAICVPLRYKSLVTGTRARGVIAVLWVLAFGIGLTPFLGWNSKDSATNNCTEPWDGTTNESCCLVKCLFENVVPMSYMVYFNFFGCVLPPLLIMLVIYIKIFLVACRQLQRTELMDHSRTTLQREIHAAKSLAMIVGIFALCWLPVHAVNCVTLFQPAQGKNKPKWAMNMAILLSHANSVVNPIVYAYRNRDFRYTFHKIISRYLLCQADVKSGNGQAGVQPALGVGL
Outline: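 HEK-293 membranes (18 μg) were incubated with [3H]DPCPX (35 nM) at 25 °C for 30 min, with six concentrations from 0.1 nM to 1 μM. Nonspecific binding was defined with 400 μM NECA. Filters were washed six times with ice-cold buffer and counted by scintillation. Ki (Cheng–Prusoff) is mean ± SEM, n=3; % displacement at 0.1 μM is n=2.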

Adenosine receptor A3 = biological target: T3, Adenosine receptor A3 (Homo sapiens, UniProt P0DMS8); test: Displacement of [3H]NECA from human adenosine A3 receptor expressed in human HeLa cells by liquid scintillation counting
T3 sequence (P0DMS8 whole entry): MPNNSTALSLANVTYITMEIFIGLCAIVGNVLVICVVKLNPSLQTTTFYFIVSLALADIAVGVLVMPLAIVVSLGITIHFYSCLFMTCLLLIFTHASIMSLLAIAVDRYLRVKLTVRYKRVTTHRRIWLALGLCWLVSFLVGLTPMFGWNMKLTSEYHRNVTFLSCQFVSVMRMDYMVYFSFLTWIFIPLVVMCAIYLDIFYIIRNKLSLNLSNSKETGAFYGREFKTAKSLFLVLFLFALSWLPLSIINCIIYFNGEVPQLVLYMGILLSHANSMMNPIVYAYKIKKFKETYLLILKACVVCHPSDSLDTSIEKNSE
Outline: (§1)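 HeLa membranes (90 μg) carrying hA3AR were incubated with [3H]NECA (30 nM) at 25 °C for 180 min, with six concentrations from 0.1 nM to 1 μM. Nonspecific binding was defined with 100 μM R-PIA. Filters were washed six times and counted by scintillation.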

[3] = biological target: T4, Adenosine receptor A3 (Homo sapiens) (UniProt P0DMS8); test: Displacement of [3H]NECA from human adenosine A3 receptor expressed in human HeLa cells at 0.1 uM by liquid scintillation counting
T4 sequence (whole entry): T3 sequence (P0DMS8 whole entry)
Outline: as §1, with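 “scintillation. Ki (Cheng–Prusoff) is mean ± SEM, n=3; % displacement at 0.1 μM is n=2.” for “scintillation.”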

Sequence of Adenosine receptor A2a (P29274 whole entry): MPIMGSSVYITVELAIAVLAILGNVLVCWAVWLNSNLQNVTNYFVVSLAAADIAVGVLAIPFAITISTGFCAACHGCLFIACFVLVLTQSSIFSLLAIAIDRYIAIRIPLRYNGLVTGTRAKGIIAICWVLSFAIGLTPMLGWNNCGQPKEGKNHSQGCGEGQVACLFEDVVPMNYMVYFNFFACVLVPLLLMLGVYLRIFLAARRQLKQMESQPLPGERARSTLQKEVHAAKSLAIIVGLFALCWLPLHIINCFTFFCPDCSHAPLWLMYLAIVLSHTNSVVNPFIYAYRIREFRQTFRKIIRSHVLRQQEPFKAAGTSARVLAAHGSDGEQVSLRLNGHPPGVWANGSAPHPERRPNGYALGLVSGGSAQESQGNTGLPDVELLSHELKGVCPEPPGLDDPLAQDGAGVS

SMILES	inhibition [1] [%]	inhibition (Adenosine receptor A2a) [%]	inhibition [2] [%]	Ki (Adenosine receptor A3; read-out: Ki) [nM]	inhibition [3] [%]	Ki (Adenosine receptor A3; read-out: pKi (converted)) [nM]
CC(=O)Nc1nc(-c2ccc3c(c2)OCO3)cc(-c2ccc3c(c2)OCO3)n1	1	15	1	101		
COc1ccc(-c2cc(NC(C)=O)nc(-c3ccc(OC)cc3)n2)cc1	1	10	4			
CCCC(=O)Nc1nc(-c2ccccc2OC)cc(-c2ccccc2OC)n1	13	11	1		18	
CC(=O)Nc1nc(-c2ccco2)cc(-c2ccco2)n1	1	19	11		9	
CCCC(=O)Nc1nc(-c2ccoc2)cc(-c2ccoc2)n1	11	17	0		21	
CCCC(=O)Nc1cc(-c2ccc(C(F)(F)F)cc2)nc(-c2ccc(C(F)(F)F)cc2)n1	3	1	6		12	
CC(=O)Nc1nc(-c2ccc(F)cc2)cc(-c2ccc(F)cc2)n1	2	2	1		8	
CCC(=O)Nc1nc(-c2ccc(F)cc2)cc(-c2ccc(F)cc2)n1	14	3	1		22	
CC(=O)Nc1nc(-c2ccsc2)cc(-c2ccsc2)n1	2	2	1		1	
CCC(=O)Nc1cc(-c2ccc(SC)cc2)nc(-c2ccc(SC)cc2)n1	1	1	3	43.6		
CCC(=O)Nc1nc(-c2ccoc2)cc(-c2ccoc2)n1	3	2	11		16	
CCC(=O)Nc1nc(/C=C/c2ccccc2)cc(/C=C/c2ccccc2)n1	1	1	1	142		
CCC(CC)C(=O)Nc1cc(-c2ccc(OC)cc2)nc(-c2ccc(OC)cc2)n1	3	6	8	58.1		
CCCC(=O)Nc1cc(-c2ccc(OC)cc2OC)nc(-c2ccc(OC)cc2OC)n1	18	12	14	10.2		
CC(=O)Nc1cc(-c2ccc(Cl)cc2)nc(-c2ccc(Cl)cc2)n1	1	10	1	63.3		
CCC(=O)Nc1nc(-c2ccc(C)cc2)cc(-c2ccc(C)cc2)n1	1	1	3	157		
COc1ccccc1-c1cc(-c2ccccc2OC)nc(NC(C)=O)n1	4	10	1		2	
COc1ccccc1-c1cc(NC(C)=O)nc(-c2ccccc2OC)n1	1	14	1	24.1		
CCCC(=O)Nc1nc(-c2ccc(C(C)=O)cc2)cc(-c2ccc(C(C)=O)cc2)n1	7	14	2		22	
CC(=O)Nc1nc(-c2ccccc2F)cc(-c2ccccc2F)n1	8	12	10		15	

SMILES	inhibition [1] [%]	inhibition (Adenosine receptor A2a) [%]	inhibition [2] [%]	Ki (Adenosine receptor A3; read-out: Ki) [nM]	inhibition [3] [%]	Ki (Adenosine receptor A3; read-out: pKi (converted)) [nM]
COc1ccc(-c2cc(NC(=O)C(C)C)nc(-c3ccc(OC)cc3)n2)cc1	5	1	3	12.2		
CC(=O)Nc1nc(-c2ccc(C(C)=O)cc2)cc(-c2ccc(C(C)=O)cc2)n1	7	8	14		2	
CCC(=O)Nc1cc(/C=C/c2ccccc2)nc(/C=C/c2ccccc2)n1	17	2	2	46.9		
CCCC(=O)Nc1nc(-c2ccco2)cc(-c2ccco2)n1	17	23	15		1	
CCC(=O)Nc1nc(-c2ccc(C(C)=O)cc2)cc(-c2ccc(C(C)=O)cc2)n1	1	12	1		17	
CC(=O)Nc1cc(-c2ccc(C(C)=O)cc2)nc(-c2ccc(C(C)=O)cc2)n1	10	13	16	25.2		
COc1ccc(-c2cc(NC(=O)C(C)C)nc(-c3ccc(OC)cc3OC)n2)c(OC)c1	18	1	1	15.9		
COc1ccc(-c2cc(NC(=O)C3CCCCC3)nc(-c3ccc(OC)cc3)n2)cc1	5	1	1	32.1		
CSc1ccc(-c2cc(NC(C)=O)nc(-c3ccc(SC)cc3)n2)cc1	1	1	2	71.3		
CC(=O)Nc1cc(/C=C/c2ccccc2)nc(/C=C/c2ccccc2)n1	1	13	1	15.6		
CCC(=O)Nc1nc(-c2ccco2)cc(-c2ccco2)n1	24	15	21	1900		
CCCC(=O)Nc1cc(-c2ccc(Cl)cc2)nc(-c2ccc(Cl)cc2)n1	16	21	1	103		
COc1ccc(-c2cc(NC(=O)C3CCCCC3)nc(-c3ccc(OC)cc3OC)n2)c(OC)c1	1	1	4	56.3		257
CCC(=O)Nc1cc(-c2ccc(OC)cc2OC)nc(-c2ccc(OC)cc2OC)n1	6	14	8	11.3		
CC(=O)Nc1nc(-c2ccc(C)cc2)cc(-c2ccc(C)cc2)n1	3	6	3	47.3		
CCC(=O)Nc1cc(-c2ccc(C(C)=O)cc2)nc(-c2ccc(C(C)=O)cc2)n1	1	1	2	43.9		
CCCC(=O)Nc1cc(-c2ccc(C)cc2)nc(-c2ccc(C)cc2)n1	16	2	3	59		
CCCC(=O)Nc1cc(-c2ccc(C(C)=O)cc2)nc(-c2ccc(C(C)=O)cc2)n1	2	1	1	133		
CC(=O)Nc1cc(-c2ccc(C(F)(F)F)cc2)nc(-c2ccc(C(F)(F)F)cc2)n1	1	1	1	126		
CCC(CC)C(=O)Nc1cc(-c2ccc(OC)cc2OC)nc(-c2ccc(OC)cc2OC)n1	1	2	2	52.4		
